# Results as given in paper PMC3514448 (ACS chemical biology, 2012).
# Like-named read-outs stand apart in the source and are kept apart here.
# How the values were obtained:
# EcFtsZ = EcFtsZ (Escherichia coli, UniProt P0A9A6); format: biochemical; settings: for Inhibition of EcFtsZ GTPase activity with detergent: 0.01% Triton X-100; for Inhibition of EcFtsZ GTPase activity at increasing FtsZ concentrations: increasing protein concentration
# BsFtsZ [1] = target: T1, BsFtsZ (Bacillus subtilis, UniProt P17865); assay: Enzyme-coupled GTPase assay, BsFtsZ; format: biochemical; settings: for Inhibition of BsFtsZ GTPase activity: absence of Triton X-100; for Inhibition of BsFtsZ GTPase activity with detergent: 0.01% Triton X-100; for Inhibition of BsFtsZ GTPase activity at increasing FtsZ concentrations: increasing protein concentration
# FtsZ [2] = settings: cited from earlier work
# SaFtsZ = SaFtsZ (Staphylococcus aureus, UniProt P0A031); assay: GTPase assay, SaFtsZ; format: biochemical
# Outline: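 Recombinant S. aureus FtsZ (pET11a, E. coli C41(DE3), IPTG 30 °C 5 h) purified by ammonium sulfate and anion exchange; BCA concentration divided by 0.75. 10 μM FtsZ with inhibitor in DMSO, pH 6.5 MES/Mg(OAc)2/KOAc, preincubated 5 min, then GTP added. Coupled: PK/LDH, PEP, NADH, A340 over time at ~25 °C. Malachite green: 30 °C, EDTA-quenched time points, A630 against phosphate standards.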
# BsFtsZ [3] = target: T1, BsFtsZ; assay: Malachite green GTPase assay, BsFtsZ; format: biochemical; settings: concentrations up to 100 μM
# B. subtilis strain 168 = assay: Antimicrobial activity; format: cell-based, Bacillus subtilis
# FtsZ [4] = assay: Malachite green GTPase assay under approximate Merck viriditoxin conditions; format: biochemical; settings: up to 128 μM; 50 mM Tris, 34 mM KCl, 0.75 mM Mg(OAc)2, 2.5 mM CaCl2, 50 μg/mL DEAE-Dextran, 37 °C
# [5] = Chemical stability on storage; format: physicochemical; settings: degrades if not stored free of solvent and at low temperature
# tubulin = settings: berberine even at high concentration (100 μM); cited from earlier work
# Dnm1 = target: T2, Dnm1 (Saccharomyces cerevisiae, UniProt P54861); assay: GTPase activity of the eukaryotic GTPase Dnm1; format: biochemical
# T2 sequence (P54861 1-757): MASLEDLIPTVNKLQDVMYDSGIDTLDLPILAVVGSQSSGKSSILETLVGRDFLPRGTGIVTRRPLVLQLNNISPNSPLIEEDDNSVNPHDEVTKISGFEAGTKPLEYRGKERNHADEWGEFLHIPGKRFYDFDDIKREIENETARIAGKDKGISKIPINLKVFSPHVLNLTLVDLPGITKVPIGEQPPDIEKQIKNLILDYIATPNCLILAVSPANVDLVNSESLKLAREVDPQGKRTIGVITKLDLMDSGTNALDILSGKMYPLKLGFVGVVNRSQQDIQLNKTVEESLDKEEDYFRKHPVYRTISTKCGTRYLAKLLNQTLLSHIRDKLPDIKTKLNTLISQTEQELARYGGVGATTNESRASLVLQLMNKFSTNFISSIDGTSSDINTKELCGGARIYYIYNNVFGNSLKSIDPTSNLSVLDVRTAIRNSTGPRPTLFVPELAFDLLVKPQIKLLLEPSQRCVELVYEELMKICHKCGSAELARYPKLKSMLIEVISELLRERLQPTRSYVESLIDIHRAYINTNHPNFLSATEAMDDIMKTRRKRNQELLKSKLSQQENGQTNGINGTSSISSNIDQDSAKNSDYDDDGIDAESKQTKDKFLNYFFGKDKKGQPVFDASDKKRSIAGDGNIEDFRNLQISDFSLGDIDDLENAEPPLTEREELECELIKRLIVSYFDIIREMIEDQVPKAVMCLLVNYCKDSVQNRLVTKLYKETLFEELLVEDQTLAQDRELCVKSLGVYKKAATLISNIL
# [6] = standard conditions, up to 200 μM
# T1 sequence (P17865 whole entry): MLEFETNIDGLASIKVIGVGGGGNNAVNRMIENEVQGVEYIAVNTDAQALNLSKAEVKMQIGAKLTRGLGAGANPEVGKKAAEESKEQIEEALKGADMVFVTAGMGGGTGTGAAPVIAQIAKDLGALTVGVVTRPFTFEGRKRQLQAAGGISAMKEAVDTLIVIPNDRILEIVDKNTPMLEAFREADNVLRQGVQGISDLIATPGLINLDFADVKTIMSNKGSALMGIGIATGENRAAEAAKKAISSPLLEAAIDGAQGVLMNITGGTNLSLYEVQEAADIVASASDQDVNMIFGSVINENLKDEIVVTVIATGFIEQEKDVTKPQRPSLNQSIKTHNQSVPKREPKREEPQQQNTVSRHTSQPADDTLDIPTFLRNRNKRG
# Sequence of EcFtsZ (P0A9A6 whole entry): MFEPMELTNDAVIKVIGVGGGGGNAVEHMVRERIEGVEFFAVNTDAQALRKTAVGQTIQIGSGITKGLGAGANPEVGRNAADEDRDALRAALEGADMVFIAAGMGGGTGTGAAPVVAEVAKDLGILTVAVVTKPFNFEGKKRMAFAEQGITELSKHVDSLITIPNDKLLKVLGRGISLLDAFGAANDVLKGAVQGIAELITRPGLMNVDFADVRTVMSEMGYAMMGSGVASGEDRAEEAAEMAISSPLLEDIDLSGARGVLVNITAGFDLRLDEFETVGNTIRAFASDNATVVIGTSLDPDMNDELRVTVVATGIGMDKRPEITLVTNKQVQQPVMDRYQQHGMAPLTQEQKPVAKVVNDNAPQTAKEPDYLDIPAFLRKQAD
# Sequence of SaFtsZ (P0A031 whole entry): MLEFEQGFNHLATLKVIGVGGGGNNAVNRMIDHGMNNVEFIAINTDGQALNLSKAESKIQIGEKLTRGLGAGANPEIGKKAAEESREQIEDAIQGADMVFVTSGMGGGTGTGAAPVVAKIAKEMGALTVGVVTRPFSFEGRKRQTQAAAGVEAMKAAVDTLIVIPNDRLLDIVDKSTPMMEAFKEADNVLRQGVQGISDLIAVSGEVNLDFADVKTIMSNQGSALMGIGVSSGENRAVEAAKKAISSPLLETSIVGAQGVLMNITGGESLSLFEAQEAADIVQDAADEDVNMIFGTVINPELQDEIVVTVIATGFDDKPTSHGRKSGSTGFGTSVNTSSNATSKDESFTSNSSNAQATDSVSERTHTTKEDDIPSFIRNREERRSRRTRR
compound,measurement,setting,value
O=C1CC(c2ccc(O)cc2)Oc2c(Cc3ccccc3O)c(O)c(Cc3ccccc3O)c(O)c21 (stereo not shown) [4′-hydroxydichamanetin],Inhibition of EcFtsZ GTPase activity,EcFtsZ,exhibited the published activity
same,Inhibition of BsFtsZ GTPase activity,BsFtsZ [1],exhibited the published activity
COc1nc2c(=O)[nH]c(N)nc2n1[C@@H]1O[C@H](COP(=O)(O)OP(=O)(O)OP(=O)(O)O)[C@@H](O)[C@H]1O [8-methoxy GTP],Concentration at which the GTPase activity of FtsZ is inhibited,FtsZ [2],15 µM
O=C1C[C@@H](c2ccccc2)Oc2c(Cc3ccccc3O)c(O)c(Cc3ccccc3O)c(O)c21 [Dichamanetin],Reported activity (FtsZ inhibition),FtsZ [2],12.5 µM
NC(=O)c1c(F)ccc(OCc2nc3cc(Cl)cnc3s2)c1F [PC190723],"Inhibition of BsFtsZ, enzyme-coupled assay",BsFtsZ [1]; concentrations up to 100 μM,no inhibition
same,Inhibition of SaFtsZ GTPase activity,SaFtsZ,no inhibition
same,Change of SaFtsZ GTPase activity,SaFtsZ; basal activity ~0.5 GTP/FtsZ/min,dose-dependent and reproducible increase in activity
same,"Inhibition of BsFtsZ, malachite green assay",BsFtsZ [3],no inhibition
same,MIC,B. subtilis strain 168,1 µM
"COC(=O)CC1Cc2cc3cc(OC)c(-c4c(OC)cc5cc6c(c(O)c5c4O)C(=O)OC(CC(=O)OC)C6)c(O)c3c(O)c2C(=O)O1 (stereo not shown) [Viriditoxin, viriditoxin]",Inhibition of E. coli FtsZ,EcFtsZ; [6],no inhibition
same,Inhibition of B. subtilis FtsZ,BsFtsZ [1]; [6],no inhibition
same,Inhibition of FtsZ GTPase under Merck conditions,FtsZ [4],no inhibition
same,Chemical stability,[5],chemically unstable
same,IC50,FtsZ [2]; read-out: Reported IC50 (FtsZ),10 µM
COc1ccc2cc3[n+](cc2c1OC)CCc1cc2c(cc1-3)OCO2 [berberine],Inhibition of tubulin assembly,tubulin,does not do so
C[n+]1cc2c3c(ccc2c2ccc4cc5c(cc4c21)OCO5)OCO3 [sanguinarine],Inhibition of tubulin assembly,tubulin,inhibit tubulin assembly
CC(C)c1c(O)ccc2c1CC[C@H]1C(C)(C)CCC[C@]21C [totarol],Inhibition of EcFtsZ GTPase activity with detergent,EcFtsZ,vanished
same,Inhibition of EcFtsZ GTPase activity,EcFtsZ; absence of Triton X-100,reproduce the IC50
same,Inhibition of EcFtsZ GTPase activity at increasing FtsZ concentrations,EcFtsZ,decreased nearly to the point of having no effect
same,Inhibition of BsFtsZ GTPase activity with detergent,BsFtsZ [1],vanished
same,Inhibition of BsFtsZ GTPase activity,BsFtsZ [1],reproduce the IC50
same,Inhibition of BsFtsZ GTPase activity at increasing FtsZ concentrations,BsFtsZ [1],decreased nearly to the point of having no effect
same,Dnm1 GTPase activity on addition of detergent,Dnm1; 0.01% Triton X-100,completely restored
same,Effect on Dnm1 GTPase activity,"Dnm1; micromolar concentrations, no detergent",significant reduction
Oc1ccc(Cl)cc1Cc1cc(Cl)cc(Cc2cc(Cl)ccc2O)c1O [zantrin Z1],Inhibition of EcFtsZ GTPase activity,EcFtsZ; absence of Triton X-100,exhibited the published activity
same,Inhibition of BsFtsZ GTPase activity,BsFtsZ [1],exhibited the published activity
Zantrin Z3,Inhibition of EcFtsZ GTPase activity with detergent,EcFtsZ,maintained
same,Inhibition of EcFtsZ GTPase activity at increasing FtsZ concentrations,EcFtsZ,maintained
same,IC50,"EcFtsZ; read-out: IC50 for inhibition of EcFtsZ GTPase activity, no Triton X-100",20 µM
same,Inhibition of BsFtsZ GTPase activity with detergent,BsFtsZ [1],maintained
same,Inhibition of BsFtsZ GTPase activity at increasing FtsZ concentrations,BsFtsZ [1],maintained
